The source made the active and inactive calls. No cut-off for these calls is given here.
How the values were obtained:
Adenosine receptor A1 = molecular target: T1, Adenosine receptor A1 (Homo sapiens, UniProt P30542); experiment: Displacement of [3H]-DPCPX from human adenosine A1 receptor expressed in HEK293 cell membrane; type: cell membranes
T1 sequence (P30542 whole entry): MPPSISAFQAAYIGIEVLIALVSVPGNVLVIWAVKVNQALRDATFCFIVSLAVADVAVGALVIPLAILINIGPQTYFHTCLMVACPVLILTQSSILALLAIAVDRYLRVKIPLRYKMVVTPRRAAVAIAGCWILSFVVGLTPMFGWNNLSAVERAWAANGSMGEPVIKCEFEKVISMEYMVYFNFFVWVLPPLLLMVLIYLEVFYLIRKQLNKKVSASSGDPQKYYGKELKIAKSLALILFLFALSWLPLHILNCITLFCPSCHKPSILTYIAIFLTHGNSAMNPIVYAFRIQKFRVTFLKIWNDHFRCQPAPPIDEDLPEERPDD
Method in brief: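 Flp-In HEK293 cell line stably expressing the human receptor, crude membranes used at 1–2 µg protein. Pre-incubated 30 min at room temperature with 10 µg/mL adenosine deaminase. Then incubated 90 min with 1.0 nM [3H]-DPCPX and graded competitor in 50 mM Tris-HCl pH 7.4, 1 mM EDTA, 10 mM MgCl2. Nonspecific binding defined with 1 µM DPCPX. Separated by filtration on GF/C, counted by scintillation. Ki from IC50 via Cheng-Prusoff. Mean of at least two runs.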

Adenosine receptor A2a [1] = molecular target: Adenosine receptor A2a (Homo sapiens, UniProt P29274); experiment: Displacement of [3H]-ZM 241385 from human adenosine A2A receptor expressed in HEK293 cell membrane; type: cell membranes
Homo sapiens = species on record: Homo sapiens; experiment: Selectivity ratio of Ki for human adenosine A1 receptor to Ki for human adenosine A2A receptor
Method in brief: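 Stably transfected Flp-In HEK293 membranes with human A1 or A2A receptors (1–2 µg protein) were preincubated 30 min at room temp with adenosine deaminase. They were then incubated 90 min with competitor and 1.0 nM [3H]-DPCPX (A1) or 2.0 nM [3H]-ZM241385 (A2A). Nonspecific binding used 1 µM DPCPX or CGS15943. Filtration and scintillation counting followed. […] Ratio is A1 Ki/A2A Ki.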

Adenosine receptor A2a [2] = molecular target: Adenosine receptor A2a (Rattus norvegicus, UniProt P30543); experiment: Displacement of [3H]-ZM 241385 from rat adenosine A2A receptor expressed in CHO cell membrane; type: cell membranes
[3] = molecular target: Voltage-gated inwardly rectifying potassium channel KCNH2 (Homo sapiens, UniProt Q12809); experiment: Inhibition of human ERG potassium current expressed in HEK293 cells by patch-clamp technique
[4] = Drug level in Wistar rat brain at 30 mg/kg, po after 2 hrs; type: ADME, organism-based; set-up: dose 30 mg/kg, route oral; conditions: read-out: Drug uptake
Method in brief: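 Male Wistar rats, ∼220 g. Oral dose of 30 mg/kg in 5% cremophor in sterile water (5 mL/kg), with haloperidol 1.5 mg/kg ip 1 h before the bar test. Brain collected 2 h after dosing. Half-brain homogenates centrifuged, supernatant analysed by LC-MS/MS (positive ESI, MRM). Quantified against brain-matrix calibration standards by internal-standard peak-area ratio on a 1/x-weighted linear curve.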

Rattus norvegicus = experiment: Effect on haloperidol-induced catalepsy in Wistar rat at 30 mg/kg, po after 2 hrs; type: functional, organism-based; set-up: dose 30 mg/kg
Method in brief: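 Male Wistar rats, ∼220 g, habituated 1 week, 24 per experiment. Oral dose of 30 mg/kg in 5% cremophor/sterile water (5 mL/kg) 2 h before testing, haloperidol 1.5 mg/kg ip 1 h before. Bar test: forepaws placed on 8.0 cm bar, three 30 s trials 3 min apart. Descent latency averaged per rat and compared with vehicle, p < 0.05.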

Cytochrome P450 2D6 = Cytochrome P450 2D6 (Homo sapiens, UniProt P10635); experiment: Inhibition of CYP2D6; type: ADME
Cytochrome P450 3A4 = Cytochrome P450 3A4 (Homo sapiens, UniProt P08684); experiment: Inhibition of CYP3A4; type: ADME
Cytochrome P450 3A4, sequence (P08684 whole entry): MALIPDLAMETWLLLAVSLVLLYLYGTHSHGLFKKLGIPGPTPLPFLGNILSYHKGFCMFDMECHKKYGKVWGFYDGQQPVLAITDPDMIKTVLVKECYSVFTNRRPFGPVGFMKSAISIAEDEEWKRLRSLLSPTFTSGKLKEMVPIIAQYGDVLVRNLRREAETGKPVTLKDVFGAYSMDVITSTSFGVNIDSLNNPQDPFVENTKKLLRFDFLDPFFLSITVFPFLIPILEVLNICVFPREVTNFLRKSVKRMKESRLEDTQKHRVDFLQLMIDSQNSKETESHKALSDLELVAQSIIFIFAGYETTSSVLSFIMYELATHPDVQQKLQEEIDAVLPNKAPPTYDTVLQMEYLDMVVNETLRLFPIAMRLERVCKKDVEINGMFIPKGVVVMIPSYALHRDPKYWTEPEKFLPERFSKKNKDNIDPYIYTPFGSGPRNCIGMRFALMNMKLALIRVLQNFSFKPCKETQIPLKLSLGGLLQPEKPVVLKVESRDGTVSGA

Voltage-gated inwardly rectifying potassium channel KCNH2, sequence (Q12809 whole entry): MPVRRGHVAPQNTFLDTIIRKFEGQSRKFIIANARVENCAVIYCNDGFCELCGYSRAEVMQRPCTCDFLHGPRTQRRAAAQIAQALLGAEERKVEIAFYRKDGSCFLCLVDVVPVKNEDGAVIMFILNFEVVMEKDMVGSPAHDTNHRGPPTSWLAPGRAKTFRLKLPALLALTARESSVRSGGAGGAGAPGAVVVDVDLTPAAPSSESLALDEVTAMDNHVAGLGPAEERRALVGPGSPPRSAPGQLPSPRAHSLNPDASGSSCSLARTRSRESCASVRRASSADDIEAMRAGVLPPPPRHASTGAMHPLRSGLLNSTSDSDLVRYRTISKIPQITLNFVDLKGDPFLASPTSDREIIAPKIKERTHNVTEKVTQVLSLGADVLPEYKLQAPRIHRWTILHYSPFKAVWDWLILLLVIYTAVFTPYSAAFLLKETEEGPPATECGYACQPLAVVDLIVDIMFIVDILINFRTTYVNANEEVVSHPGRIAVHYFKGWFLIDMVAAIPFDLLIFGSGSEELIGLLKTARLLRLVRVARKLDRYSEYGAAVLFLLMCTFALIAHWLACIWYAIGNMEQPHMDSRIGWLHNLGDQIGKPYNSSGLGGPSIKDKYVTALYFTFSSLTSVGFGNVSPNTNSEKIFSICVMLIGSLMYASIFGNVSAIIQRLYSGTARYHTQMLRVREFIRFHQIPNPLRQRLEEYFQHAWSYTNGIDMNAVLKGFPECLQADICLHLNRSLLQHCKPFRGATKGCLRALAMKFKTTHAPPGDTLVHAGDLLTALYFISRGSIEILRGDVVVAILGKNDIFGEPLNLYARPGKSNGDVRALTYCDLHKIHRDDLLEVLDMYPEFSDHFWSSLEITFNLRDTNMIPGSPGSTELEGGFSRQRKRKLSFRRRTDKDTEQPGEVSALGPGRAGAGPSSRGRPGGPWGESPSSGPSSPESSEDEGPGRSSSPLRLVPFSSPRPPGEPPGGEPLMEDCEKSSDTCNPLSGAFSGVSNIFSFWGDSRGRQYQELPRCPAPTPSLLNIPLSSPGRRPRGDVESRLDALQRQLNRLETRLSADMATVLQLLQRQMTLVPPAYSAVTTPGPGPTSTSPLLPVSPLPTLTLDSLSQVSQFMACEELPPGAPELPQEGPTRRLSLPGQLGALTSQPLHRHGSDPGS
Adenosine receptor A2a (Rattus norvegicus, UniProt P30543), sequence (P30543 whole entry): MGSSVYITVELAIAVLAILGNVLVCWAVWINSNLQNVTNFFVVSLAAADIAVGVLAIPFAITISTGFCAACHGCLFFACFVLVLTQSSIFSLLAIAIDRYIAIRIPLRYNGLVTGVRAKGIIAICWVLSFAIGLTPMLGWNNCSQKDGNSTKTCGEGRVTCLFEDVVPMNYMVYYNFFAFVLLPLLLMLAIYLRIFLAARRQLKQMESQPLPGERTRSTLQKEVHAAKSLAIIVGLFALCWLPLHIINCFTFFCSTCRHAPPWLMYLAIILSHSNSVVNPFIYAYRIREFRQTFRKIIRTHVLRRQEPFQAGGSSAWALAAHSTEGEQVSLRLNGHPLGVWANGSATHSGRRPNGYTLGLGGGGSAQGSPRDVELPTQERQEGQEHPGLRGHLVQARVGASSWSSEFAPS
Adenosine receptor A2a (Homo sapiens, UniProt P29274), sequence (P29274 whole entry): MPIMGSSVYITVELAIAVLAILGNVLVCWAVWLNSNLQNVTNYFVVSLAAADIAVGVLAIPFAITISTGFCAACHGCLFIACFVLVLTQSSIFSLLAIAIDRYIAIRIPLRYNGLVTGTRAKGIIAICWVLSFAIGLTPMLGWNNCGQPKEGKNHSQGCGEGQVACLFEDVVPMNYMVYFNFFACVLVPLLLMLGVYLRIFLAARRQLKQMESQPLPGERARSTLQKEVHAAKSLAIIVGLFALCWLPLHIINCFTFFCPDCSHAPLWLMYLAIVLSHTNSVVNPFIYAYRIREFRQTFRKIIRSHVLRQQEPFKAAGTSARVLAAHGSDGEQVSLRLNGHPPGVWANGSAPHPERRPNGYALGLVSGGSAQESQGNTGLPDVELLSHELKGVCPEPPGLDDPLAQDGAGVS
Cytochrome P450 2D6, sequence (P10635 whole entry): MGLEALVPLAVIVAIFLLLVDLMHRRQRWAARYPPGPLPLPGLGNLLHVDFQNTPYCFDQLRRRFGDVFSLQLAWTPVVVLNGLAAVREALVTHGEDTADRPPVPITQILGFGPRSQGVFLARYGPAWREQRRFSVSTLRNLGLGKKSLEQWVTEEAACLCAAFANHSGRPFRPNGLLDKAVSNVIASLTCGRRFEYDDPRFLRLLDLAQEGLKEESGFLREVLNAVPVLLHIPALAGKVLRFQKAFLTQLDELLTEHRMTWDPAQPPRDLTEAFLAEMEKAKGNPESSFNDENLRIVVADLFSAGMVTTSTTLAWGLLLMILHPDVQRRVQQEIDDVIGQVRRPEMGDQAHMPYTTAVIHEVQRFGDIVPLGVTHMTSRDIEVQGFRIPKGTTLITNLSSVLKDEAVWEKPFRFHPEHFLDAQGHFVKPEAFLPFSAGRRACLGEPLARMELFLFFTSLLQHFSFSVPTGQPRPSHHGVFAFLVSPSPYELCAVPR

With `CCN(CC)[C@H]1CCN(CC(=O)Nc2cc(-n3nc(C)cc3C)nc(-c3ccc(C)o3)n2)C1` the Ki (Adenosine receptor A1) was 2600 nM, the Ki (Adenosine receptor A2a [1]) was 4.4 nM and the Ratio Ki (Homo sapiens) was 591. For the same compound, the Ki (Adenosine receptor A2a [2]) was 155 nM.

Work on `COC1CCN(CC(=O)Nc2cc(-n3nc(C)cc3C)nc(-c3ccc(C)o3)n2)CC1` yielded a Ki (Adenosine receptor A1) of 1210 nM, a Ki (Adenosine receptor A2a [1]) of 15 nM and a Ratio Ki (Homo sapiens) of 81. It also gave a Ki (Adenosine receptor A2a [2]) of 1600 nM.

Work on `CC(=O)N1CCN(CC(=O)Nc2cc(-n3nc(C)cc3C)nc(-c3ccc(C)o3)n2)CC1` yielded a Ki (Adenosine receptor A1) of 540 nM, a Ki (Adenosine receptor A2a [1]) of 3.6 nM and a Ratio Ki (Homo sapiens) of 150. It also gave a Ki (Adenosine receptor A2a [2]) of 170 nM.

`Cc1cc(C)n(-c2cc(NC(=O)CN3CCC[C@@H](CN(C)C)C3)nc(-c3ccc(C)o3)n2)n1` gave a Ki (Adenosine receptor A1) of 71 nM, a Ki (Adenosine receptor A2a [1]) of 1.5 nM and a Ratio Ki (Homo sapiens) of 47. The Ki (Adenosine receptor A2a [2]) was 14 nM.

`Cc1cc(C)n(-c2cc(NC(=O)CN3CC[C@H](CN(C)C)C3)nc(-c3ccc(C)o3)n2)n1` gave a Ki (Adenosine receptor A1) of 550 nM, a Ki (Adenosine receptor A2a [1]) of 11 nM and a Ki (Adenosine receptor A2a [2]) of 34 nM.

With `Cc1cc(C)n(-c2cc(NC(=O)CN3CCCN(C)CC3)nc(-c3ccc(C)o3)n2)n1` the IC50 [3] was 285 nM, the Ki (Adenosine receptor A1) was 2100 nM and the Ki (Adenosine receptor A2a [1]) was 10 nM. The Ratio Ki (Homo sapiens) was 210 and the Ki (Adenosine receptor A2a [2]) was 46.7 nM.

For `CCN[C@@H]1CCN(CC(=O)Nc2cc(-n3nc(C)cc3C)nc(-c3ccc(C)o3)n2)C1`, the Ki (Adenosine receptor A1) was 270 nM, the Ki (Adenosine receptor A2a [1]) was 3.8 nM and the Ratio Ki (Homo sapiens) was 71.

`Cc1cc(C)n(-c2cc(NC(=O)CN3CC[C@@H](CN(C)C)C3)nc(-c3ccc(C)o3)n2)n1` gave a Ki (Adenosine receptor A1) of 220 nM, a Ki (Adenosine receptor A2a [1]) of 2.1 nM and a Ki (Adenosine receptor A2a [2]) of 27.8 nM.

`CCN1CCN(CC(=O)Nc2cc(-n3nc(C)cc3C)nc(-c3ccc(C)o3)n2)CC1` gave a Ki (Adenosine receptor A1) of 1880 nM, a Ki (Adenosine receptor A2a [1]) of 11 nM and a Ratio Ki (Homo sapiens) of 171. It also gave a Ki (Adenosine receptor A2a [2]) of 270 nM.

For `Cc1cc(C)n(-c2cc(NC(=O)CCN3CC[C@H](N(C)C)C3)nc(-c3ccc(C)o3)n2)n1`, the IC50 [3] was 2280 nM, the Ki (Adenosine receptor A1) was 630 nM and the Ki (Adenosine receptor A2a [1]) was 2.4 nM. For the same compound, the concentration at 2 h [4] was 250 ng/g, the Ratio Ki (Homo sapiens) was 263 and the Ki (Adenosine receptor A2a [2]) was 41 nM. For the same compound, the Activity (Rattus norvegicus) was “Active”.

`Cc1cc(C)n(-c2cc(NC(=O)CN3CCCC3)nc(-c3ccc(C)o3)n2)n1` showed a Ki (Adenosine receptor A1) of 347 nM, a Ki (Adenosine receptor A2a [1]) of 8.6 nM and a Ratio Ki (Homo sapiens) of 40.

`Cc1cc(C)n(-c2cc(NC(=O)CN3CCCOCC3)nc(-c3ccc(C)o3)n2)n1` showed a Ki (Adenosine receptor A1) of 630 nM, a Ki (Adenosine receptor A2a [1]) of 6 nM and a Ratio Ki (Homo sapiens) of 105. For the same compound, the Ki (Adenosine receptor A2a [2]) was 230 nM.

For `Cc1cc(C)n(-c2cc(NC(=O)CN3CCC(CN(C)C)CC3)nc(-c3ccc(C)o3)n2)n1`, the IC50 [3] was 1670 nM, the Ki (Adenosine receptor A1) was 380 nM and the Ki (Adenosine receptor A2a [1]) was 2.9 nM. The Ratio Ki (Homo sapiens) was 131 and the Ki (Adenosine receptor A2a [2]) was 25 nM.

`Cc1cc(C)n(-c2cc(NC(=O)CC3CCN(C)CC3)nc(-c3ccc(C)o3)n2)n1` showed a Ki (Adenosine receptor A1) of 1020 nM, a Ki (Adenosine receptor A2a [1]) of 5.4 nM and a Ki (Adenosine receptor A2a [2]) of 103 nM.

`Cc1cc(C)n(-c2cc(NC(=O)CN3CCC[C@H](CN(C)C)C3)nc(-c3ccc(C)o3)n2)n1` gave a Ki (Adenosine receptor A1) of 890 nM, a Ki (Adenosine receptor A2a [1]) of 10 nM and a Ratio Ki (Homo sapiens) of 89. For the same compound, the Ki (Adenosine receptor A2a [2]) was 87 nM.

With `Cc1cc(C)n(-c2cc(NC(=O)CN3CC[C@H](N(C)C)C3)nc(-c3ccc(C)o3)n2)n1` the IC50 [3] was 600 nM, the Ki (Adenosine receptor A1) was 940 nM and the Ki (Adenosine receptor A2a [1]) was 3.7 nM. It also gave a concentration at 2 h [4] of 1900 ng/g, a Ratio Ki (Homo sapiens) of 254 and a Ki (Adenosine receptor A2a [2]) of 160 nM. The Activity (Rattus norvegicus) was “Active”.

In the case of `Cc1cc(C)n(-c2cc(NC(=O)CN3CCN(C)CC3)nc(-c3ccc(C)o3)n2)n1`, the Inhibition (Cytochrome P450 2D6) is reported as “Not Active”, the IC50 [3] is reported as 950 nM and the Inhibition (Cytochrome P450 3A4) is reported as “Not Active”. It also gave a Ratio Ki (Homo sapiens) of 71 and a Ki (Adenosine receptor A2a [2]) of 131 nM.

`Cc1cc(C)n(-c2cc(NC(=O)CN3CCOCC3)nc(-c3ccc(C)o3)n2)n1` showed a Ki (Adenosine receptor A1) of 500 nM, a Ki (Adenosine receptor A2a [1]) of 5.7 nM and a Ratio Ki (Homo sapiens) of 88. For the same compound, the Ki (Adenosine receptor A2a [2]) was 430 nM.

For `Cc1cc(C)n(-c2cc(NC(=O)CN3CC[C@@H](N(C)C)C3)nc(-c3ccc(C)o3)n2)n1`, the Ki (Adenosine receptor A1) was 262 nM, the Ki (Adenosine receptor A2a [1]) was 4 nM and the Ratio Ki (Homo sapiens) was 66.

With `Cc1cc(C)n(-c2cc(NC(=O)CN3CC[C@H](OC(C)C)C3)nc(-c3ccc(C)o3)n2)n1` the Ki (Adenosine receptor A1) was 2300 nM, the Ki (Adenosine receptor A2a [1]) was 86 nM and the Ratio Ki (Homo sapiens) was 27.

Work on `CCN[C@H]1CCN(CC(=O)Nc2cc(-n3nc(C)cc3C)nc(-c3ccc(C)o3)n2)C1` yielded an IC50 [3] of 420 nM, a Ki (Adenosine receptor A1) of 370 nM and a Ki (Adenosine receptor A2a [1]) of 2.5 nM. The Ratio Ki (Homo sapiens) was 148 and the Ki (Adenosine receptor A2a [2]) was 37 nM.

`Cc1cc(C)n(-c2cc(NC(=O)CCN(C)C)nc(-c3ccc(C)o3)n2)n1` gave a Ki (Adenosine receptor A1) of 210 nM, a Ki (Adenosine receptor A2a [1]) of 2.1 nM and a Ki (Adenosine receptor A2a [2]) of 43 nM.

Reference: ChEMBL document CHEMBL1142327, “2-Amino-N-pyrimidin-4-ylacetamides as A2A receptor antagonists: 2. Reduction of hERG activity, observed species selectivity, and structure-activity relationships” (J Med Chem, 2008)
